# Calls of active or inactive are those of the source. No cut-off for these calls is given here.
# Legend:
# [1] = system: Trypanosoma cruzi; assay: Antitrypanosomal activity against Trypanosoma cruzi Y trypomastigotes assessed as induction of parasite lysis; type: functional, organism-based
# Summary of the method: (§1)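 Y strain trypomastigotes plated at 1×10^6 parasites/mL and exposed to serial concentrations of 500 to 3.75 µM. After 24 h, parasites were removed and counted in a Neubauer chamber. EC50 comes from dose-response curves.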
# [2] = system: Trypanosoma cruzi; assay: Antitrypanosomal activity against Trypanosoma cruzi Tulahuen trypomastigotes expressing beta-galactosidase gene incubated for 4 days by beta-galactosidase mediated CPRG substrate hydrolysis assay; type: functional, organism-based; details: 96 h
# Summary of the method: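 Tulahuen lacZ (β-galactosidase-expressing) cell-derived trypomastigotes, 5×10^5 per well, exposed 4 days at 37°C to serial concentrations 500 to 3.75 µM. Then PBS with 0.5% Triton X-100 and 100 µM CPRG was added, followed by 4 h at 37°C. Absorbance at 570 nm reflects viability. Run in duplicate. EC50 comes from dose-response curves.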
# [3] = Cytotoxicity in C57BL/6 mouse spleen cells assessed as reduction in cell viability up to 250 uM incubated for 24 hrs by propidium iodide staining based flow cytometry
# Summary of the method: (§2)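 Spleen cells from C57BL/6 mice, after red-cell lysis with Tris–NH4Cl, in RPMI with 5% FBS, seeded at 6.5×10^6/mL. Exposed 24 h at 37°C to 250 to 1.50 µM. Stained with 10 µg/mL propidium iodide and read by flow cytometry. 1% Tween 20 was the death control. Run in triplicate.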
# [4] = system: Trypanosoma cruzi; assay: Antitrypanosomal activity against Trypanosoma cruzi; type: functional, organism-based
# [5] = system: Trypanosoma cruzi; assay: Antitrypanosomal activity against Trypanosoma cruzi Y trypomastigotes; type: functional, organism-based; summary of the method: as §1
# [6] = Selectivity index, ratio of CC50 for cytotoxicity in C57BL/6 spleen cells to EC50 for Antitrypanosomal activity against Trypanosoma cruzi Tulahuen trypomastigotes; type: toxicity, cell-based; details: C57BL/6, mouse, read-out: Ratio CC50/EC50
# [7] = Cytotoxicity in C57BL/6 mouse spleen cells assessed as reduction in cell viability incubated for 24 hrs by propidium iodide staining based flow cytometry; summary of the method: as §2
# [8] = system: Trypanosoma cruzi; assay: Antitrypanosomal activity against Trypanosoma cruzi Tulahuen amastigotes expressing beta-galactosidase gene infected in LLC-MK2 cells incubated for 4 days after 4 hrs post infection by beta-galactosidase mediated CPRG substrate hydrolysis assay; type: functional, organism-based; details: in the assay text read “24 hrs post infection” for “4 hrs post infection”
# Summary of the method: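 LLC-MK2 cells in phenol-red-free RPMI 1640 with 5% FBS, seeded at 2×10^4 cells/mL for 24 h. Infected with Tulahuen lacZ trypomastigotes (3:1 parasite:cell) at 37°C and washed at 4 h. Compounds (500 to 0.24 µM) added 24 h post-infection for 4 days at 37°C. After washing, Triton X-100/100 µM CPRG lysis, 4 h at 37°C, A570. Untreated infected wells were controls.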
# [9] = target: Trypanothione reductase (Trypanosoma cruzi) (UniProt P28593); assay: (§3) Inhibition of Trypanosoma cruzi trypanothione reductase expressed in Escherichia coli BL21 (DE3) pre-incubated for 30 mins using TS2 substrate in presence of NADPH by colorimetric microplate assay
# Summary of the method: (§4)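 Recombinant T. cruzi TR expressed in E. coli BL21DE3 and affinity-purified. Assay: TcTR 5 m-unit, 40 mM HEPES pH 7.5, 0.15 mM NADPH, 1 mM EDTA, 1 µM TS2, compounds in DMSO (final 1% DMSO control). Pre-incubated 30 min at 27°C, then DTNB added, and A412 read every 5 min for 30 min.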
# [10] = system: Trypanosoma cruzi; assay: Growth inhibition of Trypanosoma cruzi amastigotes at 20 ug/ml; type: functional; details: read-out: GI
# [11] = target: Trypanothione reductase (Trypanosoma cruzi, UniProt P28593); assay: as §3; summary of the method: as §4
# Sequence of Trypanothione reductase (P28593 whole entry): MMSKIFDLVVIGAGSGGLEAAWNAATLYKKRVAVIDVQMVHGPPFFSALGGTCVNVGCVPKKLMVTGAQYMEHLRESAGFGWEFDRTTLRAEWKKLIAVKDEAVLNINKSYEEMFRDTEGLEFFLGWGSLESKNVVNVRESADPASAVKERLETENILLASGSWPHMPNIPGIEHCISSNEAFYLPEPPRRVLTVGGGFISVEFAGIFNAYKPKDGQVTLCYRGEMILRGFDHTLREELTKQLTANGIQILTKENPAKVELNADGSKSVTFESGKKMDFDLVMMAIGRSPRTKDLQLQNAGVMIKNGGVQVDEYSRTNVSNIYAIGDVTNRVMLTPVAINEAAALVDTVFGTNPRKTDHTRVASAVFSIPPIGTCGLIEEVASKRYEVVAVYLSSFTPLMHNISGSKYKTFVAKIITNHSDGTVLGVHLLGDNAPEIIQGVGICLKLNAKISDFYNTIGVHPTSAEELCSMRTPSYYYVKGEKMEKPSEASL
# Sequence of Trypanothione reductase (Trypanosoma cruzi) (P28593 whole entry, looked up): as the sequence (P28593 whole entry) above
Structure (SMILES),EC50 [2],IC50 [2],Activity [3],also measured
COc1cc(OC)cc(C(O)CCC(O)c2ccccc2)c1 (stereo unspecified),67.6 µM,67.6 µM,Non-Toxic,
COc1ccc(C(O)CCC(O)c2ccccc2)cc1OC (stereo unspecified),83.1 µM,83.2 µM,Non-Toxic,
COc1cc([C@@H]2O[C@@H](c3cc(OC)c(OCc4ccccc4)c(OC)c3)C(CO)=C2C)cc(OC)c1OC,,,,EC50 [4]: 1.5 µM
COc1cc(C(=O)CCC(=O)c2ccccc2)cc(OC)c1OC,36.9 µM,36.9 µM,Non-Toxic,
COc1ccc(C(O)CCC(O)c2ccccc2)cc1 (stereo unspecified),68.1 µM,68.1 µM,Non-Toxic,
O=C(Cn1ccnc1[N+](=O)[O-])NCc1ccccc1 [BENZNIDAZOLE],1.65 µM,,,EC50 [5]: 0.04 µM
OC(CCC(O)c1ccccc1)c1ccccc1 (stereo unspecified),33.2 µM,33.2 µM,,selectivity ratio [6]: 5; CC50 at 24 h [7]: 166 µM
NS(=O)(=O)c1ccc(-c2ccco2)cc1,,,,inhibition of growth at 20 µg/mL [10]: 70%
COc1cccc(C(O)C#CC(O)c2ccccc2)c1 (stereo unspecified),39.1 µM,39.1 µM,Non-Toxic,
O=C(CCC(=O)c1ccccc1)c1ccccc1,199 µM,199 µM,,selectivity ratio [6]: 1.1; CC50 at 24 h [7]: 220 µM
COc1cc([C@@H]2O[C@@H](c3cc(OC)c(OC)c(OC)c3)[C@H](C)[C@H]2C)cc(OC)c1OC [GRANDISIN],28.6 µM,,,EC50 [1]: 3.7 µM
c1ccc(C2CCC(c3ccccc3)O2)cc1 (stereo unspecified),37.3 µM,37.3 µM,Non-Toxic,
COc1cc(-c2ccc(-c3ccccc3)o2)cc(OC)c1OC,29.1 µM,29.1 µM,Non-Toxic,
COc1ccc(C(O)C#CC(O)c2ccccc2)c(OC)c1 (stereo unspecified),37.9 µM,37.8 µM,Non-Toxic,
COc1cc(C(O)CCC(O)c2ccccc2)cc(OC)c1OC (stereo unspecified),77.5 µM,77.4 µM,,selectivity ratio [6]: 1.5; CC50 at 24 h [7]: 115 µM
COc1cccc(C(O)CCC(O)c2ccccc2)c1 (stereo unspecified),193 µM,193 µM,Non-Toxic,
COc1cc(C2CCC(c3ccccc3)O2)cc(OC)c1OC (stereo unspecified),26.2 µM,26.2 µM,Non-Toxic,
COc1ccc(C(=O)CCC(=O)c2ccccc2)cc1OC,36 µM,36 µM,Non-Toxic,
COc1ccc(-c2ccc(-c3ccc(OC)c(OC)c3)o2)cc1OC,,,,inhibition of growth at 20 µg/mL [10]: 65%
COc1ccc(C2CCC(c3ccccc3)O2)cc1OC (stereo unspecified),24.6 µM,24.6 µM,Non-Toxic,

# Continued, in another order:
EC50 [2],IC50 [2],Structure (SMILES),Activity [3],also measured
2.67 µM,,COc1ccc([C@H]2O[C@@H](c3ccc(OC)c(OC)c3)[C@H](C)[C@H]2C)cc1OC [VERAGUENSIN],,EC50 [1]: 2.3 µM
14 µM,14 µM,COc1ccc(C(O)C#CC(O)c2ccccc2)cc1 (stereo unspecified),Non-Toxic,
15.9 µM,15.9 µM,COc1ccc(C(=O)CCC(=O)c2ccccc2)cc1,Non-Toxic,
0.01 µM,,COc1cc(OC)cc(-c2ccc(-c3ccccc3)o2)c1,Non-Toxic,EC50 [8]: 133 µM; EC50 [5]: 4.08 µM; inhibition [9]: inactive
7.79 µM,7.8 µM,COc1ccc(C(=O)CCC(=O)c2ccccc2)c(OC)c1,Non-Toxic,EC50 [5]: 1.76 µM
2.29 µM,2.29 µM,COc1cccc(C2CCC(c3ccccc3)O2)c1 (stereo unspecified),Non-Toxic,EC50 [8]: 126 µM; EC50 [5]: 34.2 µM
1.69 µM,1.69 µM,COc1cc(OC)cc(C(=O)CCC(=O)c2ccccc2)c1,Non-Toxic,EC50 [5]: 15.9 µM
21 µM,21 µM,c1ccc(-c2ccc(-c3ccccc3)o2)cc1,,selectivity ratio [6]: 9.2; CC50 at 24 h [7]: 194 µM
3.34 µM,3.34 µM,COc1cccc(-c2ccc(-c3ccccc3)o2)c1,Non-Toxic,EC50 [8]: 126 µM; EC50 [5]: 34.2 µM; IC50 [11]: 8.9 µM
1.34 µM,1.34 µM,COc1ccc(-c2ccc(-c3ccccc3)o2)cc1OC,Non-Toxic,EC50 [8]: 126 µM; EC50 [5]: 32.6 µM; IC50 [11]: 19.2 µM
12.1 µM,12.1 µM,COc1cc(OC)cc(C2CCC(c3ccccc3)O2)c1 (stereo unspecified),Non-Toxic,
0.75 µM,0.75 µM,COc1ccc(C2CCC(c3ccccc3)O2)c(OC)c1 (stereo unspecified),Non-Toxic,EC50 [8]: 19.8 µM; EC50 [5]: 1.05 µM
19.9 µM,19.9 µM,COc1ccc(C(O)CCC(O)c2ccccc2)c(OC)c1 (stereo unspecified),,selectivity ratio [6]: 11.9; CC50 at 24 h [7]: 236 µM
1.12 µM,1.12 µM,COc1ccc(-c2ccc(-c3ccccc3)o2)c(OC)c1,Non-Toxic,EC50 [8]: 19 µM; EC50 [5]: 35.9 µM; IC50 [11]: 17.7 µM
18.3 µM,18.3 µM,COc1cccc(C(=O)CCC(=O)c2ccccc2)c1,Non-Toxic,
9.07 µM,9.08 µM,COc1ccc(C2CCC(c3ccccc3)O2)cc1 (stereo unspecified),Non-Toxic,
4.75 µM,4.75 µM,COc1ccc(-c2ccc(-c3ccccc3)o2)cc1,Non-Toxic,EC50 [8]: 127 µM; EC50 [5]: 19.2 µM; IC50 [11]: 7.4 µM
18.7 µM,18.7 µM,OC(C#CC(O)c1ccccc1)c1ccccc1 (stereo unspecified),Non-Toxic,
4.98 µM,4.98 µM,COc1cc(OC)cc(C(O)C#CC(O)c2ccccc2)c1 (stereo unspecified),,selectivity ratio [6]: 15.8; CC50 at 24 h [7]: 78.6 µM
4.88 µM,4.88 µM,COc1cc(C(O)C#CC(O)c2ccccc2)cc(OC)c1OC (stereo unspecified),Non-Toxic,EC50 [5]: 97.1 µM
8.98 µM,8.97 µM,COc1ccc(C(O)C#CC(O)c2ccccc2)cc1OC (stereo unspecified),Non-Toxic,
